The record followed here is ChEMBL document CHEMBL1125824, “New pepstatin analogues: synthesis and pepsin inhibition” (J Med Chem, 1991).

Usually pKi stands for the Ki on a negative log10 scale, so that one unit is a factor of ten. The term pIC50 denotes the negative decadic logarithm of the IC50, by convention in mol/L. Low values mean a high IC50, high ones a low IC50.

In assay [1] the target is T1, Pepsin A (Sus scrofa, UniProt P00791). The assay can be described thus: Compound was measured for the apparent inhibition constant at pepsin. In short, it runs like this:
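Apparent Ki from the pepsin–hemoglobin assay: pH 2.0 KCl–HCl buffer, 30 min total at 37 °C, perchloric acid quench, A280 of supernatant minus blank. IC50 came from % inhibition vs log [inhibitor], four replicates at ≥5 concentrations. Ki(app) was calculated as IC50 − 0.5[E]0, where [E]0 is the enzyme concentration.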

Assay [2] addresses T1, Pepsin A. Put plainly: Compound was measured for the inhibition of pepsin hydrolysis of hemoglobin. In short, it runs like this: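 Porcine pepsin acting on hemoglobin substrate (0.5% solution) with inhibitor in 0.02 M KCl–HCl, pH 2.0. Substrate and inhibitor were preincubated 3 min at 37 °C, then enzyme was added for 27 min at 37 °C. The reaction was quenched with 1.5 M perchloric acid, protein was spun out, and A280 was read minus a no-enzyme blank. Four replicates at ≥5 concentrations; IC50 from % inhibition vs log concentration.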

pIC50, pKi: −log10 of the molar value.

T1 sequence (P00791 whole entry): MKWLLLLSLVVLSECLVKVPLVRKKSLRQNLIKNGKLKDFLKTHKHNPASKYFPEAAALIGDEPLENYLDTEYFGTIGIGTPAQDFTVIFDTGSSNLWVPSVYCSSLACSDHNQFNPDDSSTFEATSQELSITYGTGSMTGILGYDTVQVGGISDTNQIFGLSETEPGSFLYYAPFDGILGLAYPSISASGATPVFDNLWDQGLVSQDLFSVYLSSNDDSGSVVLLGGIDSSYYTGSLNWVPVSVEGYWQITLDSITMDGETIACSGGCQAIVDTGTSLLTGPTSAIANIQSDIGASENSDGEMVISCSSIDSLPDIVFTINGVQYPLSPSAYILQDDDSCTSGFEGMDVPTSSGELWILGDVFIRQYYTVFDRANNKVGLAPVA

In the case of `CC(C)[C@H](NC(=O)OCc1ccccc1)C(=O)N[C@H](C(=O)NC(c1ccc(O)cc1)C(O)CC(=O)O)C(C)C` (stereo partly specified), the pKi at Pepsin A [1] was 2.95. Further, on Pepsin A [2], the pIC50 was 2.95.
On to `CCCCC(NC(=O)[C@@H](NC(=O)[C@@H](NC(=O)OCc1ccccc1)C(C)C)C(C)C)C(O)CC(=O)O` (stereo partly specified), for which the pIC50 against Pepsin A [2] was 8.00.
Take `CC(C)[C@H](NC(=O)OCc1ccccc1)C(=O)N[C@H](C(=O)NC(c1ccccc1)C(O)CC(=O)O)C(C)C` (stereo partly specified): the pKi on Pepsin A [1] is 6.39. The same compound had a pIC50 at Pepsin A [2] of 6.38.
With `CC(C)CC(NC(=O)[C@@H](NC(=O)[C@H](NC(=O)OCc1ccccc1)C(C)C)C(C)C)C(O)CC(=O)O` (stereo partly specified), the pKi on Pepsin A [1] was 4.40. In addition, the pIC50 on Pepsin A [2] is 4.40.
Take `CCCCC(NC(=O)[C@@H](NC(=O)[C@H](NC(=O)OCc1ccccc1)C(C)C)C(C)C)C(O)CC(=O)O` (stereo partly specified): the pKi at Pepsin A [1] is 4.75. At Pepsin A [2], the pIC50 was 4.75.
Regarding `CC(C)CC(NC(=O)[C@@H](NC(=O)[C@@H](NC(=O)OCc1ccccc1)C(C)C)C(C)C)C(O)CC(=O)O` (stereo partly specified), the pKi on Pepsin A [1] is 6.72. The negative logarithm of the IC50 (pIC50) at Pepsin A [2] was 6.70.
Consider `CC(C)[C@H](NC(=O)[C@H](NC(=O)OCc1ccccc1)C(C)C)C(=O)NC(c1ccc(O)cc1)C(O)CC(=O)O` (stereo partly specified), for which the pKi on Pepsin A [1] is 2.81. On Pepsin A [2], this compound gave a pIC50 of 2.81.
Take `CC(C)[C@H](NC(=O)[C@H](NC(=O)OCc1ccccc1)C(C)C)C(=O)NC(c1ccccc1)C(O)CC(=O)O` (stereo partly specified): the pKi on Pepsin A [1] was 3.46. Further, the pIC50 at Pepsin A [2] was 3.46.
Consider `CC(C)CC(=O)N[C@H](C(=O)N[C@H](C(=O)N[C@@H](CC(C)C)[C@@H](O)CC(=O)N[C@@H](C)C(=O)N[C@@H](CC(C)C)[C@@H](O)CC(=O)O)C(C)C)C(C)C` [PEPSTATIN], for which the pIC50 against Pepsin A [2] is 8.15.
